Measured values as given in ChEMBL document CHEMBL3392968 (Eur J Med Chem, 2015).
Values after ≈ are worked out from the molar mass of the structure shown. Active and inactive are the calls of the source. The calls are words filed in the database; no cut-off is given here.

Tests used:
C6 [1] = assay: Induction of cell cycle arrest in rat C6 cells assessed as accumulation at G1 phase after 24 and 48 hrs by propidium iodide staining based flow cytometry; assay type: functional
Method in brief: (§1)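 C6 cells at 5 µM. About 3 × 10^5 cells fixed in 70% cold ethanol overnight at 4 °C, then stained with 20 µg/mL PI plus 100 µg/mL RNase (final). 10^4 cells analysed by flow cytometry (linear FL3), with doublets excluded by FL3-Area/Width gating; G1, S and G2/M fractions taken from DNA content.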

C6 [2] = assay: Induction of cell cycle arrest in rat C6 cells assessed as accumulation at G2/M phase after 24 and 48 hrs by propidium iodide staining based flow cytometry; assay type: functional; method in brief: as §1
C6 [3] = assay: Antimigratory activity against rat C6 cells assessed as cell migration level at 5 uM after 24 hrs by transwell chamber assay (reference value: 60%); assay type: functional, cell-based
Method in brief: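 C6 cells grown to 70-80% confluency, serum-starved 24 h, then seeded at 10^5 cells/mL in serum-free HAM'S F12 into the upper chamber of an 8 µm-pore transwell; lower chamber held medium with 5% FCS. Compounds (5 µM final) added 2 h after seeding; 24 h at 37 °C. Migrated cells methanol-fixed, DAPI-stained, counted in five fields, scaled to insert area, expressed as % of cells seeded.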

[4] = molecular target: T1, Histone deacetylase (Rattus norvegicus) (UniProt Q6P6W3+Q99P99+Q99P96+Q4QQW4+Q99P97+Q5RJZ2+B1WBY8); assay: Inhibition of HDAC in rat C6 cells assessed as increase in histone H3 acetylation at 5 uM after 6 hrs by flow cytometry (reference value: 4.5%); assay type: cell-based; set-up: scale not given: the % may be the effect or the level left
Method in brief: (§2)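 C6 cells treated at 5 µM for 6, 15 or 24 h, with DMSO vehicle as control. Fixed in 1% paraformaldehyde, permeabilized with 0.1% Triton X-100, blocked in goat serum. Stained with anti-acetyl-H3 (Lys9) rabbit mAb (1:100, 1 h on ice), then FITC anti-rabbit IgG (20 µg/mL, 45 min). About 10000 events at 488 nm; acetylation quantified from MFI.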

C6 [5] = assay: Induction of cell cycle arrest in rat C6 cells assessed as accumulation at S phase after 24 and 48 hrs by propidium iodide staining based flow cytometry; assay type: functional; method in brief: as §1
[6] = molecular target: T1, Histone deacetylase (Rattus norvegicus); assay: Inhibition of HDAC in rat C6 cells assessed as increase in histone H3 acetylation at 5 uM after 15 hrs by flow cytometry; assay type: cell-based; method in brief: as §2
C6 [7] = assay: Cytotoxicity against rat C6 cells assessed as reduction in cell viability at 0.1 to 5 uM after 48 hrs by MTT assay; assay type: functional
Method in brief: (§3)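 C6 cells (HAM'S F12, 10% FBS, 2 mM glutamine, 37 °C, 5% CO2) seeded at 5 × 10^4 cells/well and exposed to 0.1–5 µM for 24, 48 or 72 h. MTT reduction read at 570 nm; viability = A_sample/A_vehicle control × 100. Four independent experiments.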

C6 [8] = assay: Induction of cell cycle arrest in rat C6 cells assessed as increase in accumulation at S phase after 72 hrs by propidium iodide staining based flow cytometry; assay type: functional; method in brief: as §1
[9] = Displacement of [3H]-DTG from sigma 2 receptor guinea pig brain membranes incubated for 120 mins by scintillation counting method; set-up: species or system Cavia porcellus, Membrane
Method in brief: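 Guinea pig brain membranes (360 µg protein) with 3 nM [3H]DTG and test compound (10^-5 to 10^-10 M) in 50 mM Tris-HCl pH 8.0, 120 min at room temperature, with 400 nM (+)-SKF10,047 masking σ1 sites. Nonspecific binding with 5 µM DTG; PEI-presoaked GF/B filtration, scintillation counting, Ki by EBDA/LIGAND.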

C6 [10] = assay: Induction of necrosis in rat C6 cells after 25 to 72 hrs by Annexin-V/propidium iodide staining based flow cytometry; assay type: functional; settings: in the assay text read “24 to 72 hrs” for “25 to 72 hrs”
Method in brief: (§4)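 C6 cells treated at 5 µM for 24, 48 and 72 h. 2.5 × 10^5 cells stained with Annexin-V-FITC (10 min, room temperature, dark), then PI 5 µg/mL. At least 10^4 events collected (FL1/FL3). Late apoptotic cells were Annexin-V+/PI+; necrotic cells were Annexin-V−/PI+.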

Plasma [11] = assay: Stability in rat plasma assessed pseudo-first-order rate constant at 1 mg/mL by HPLC method; assay type: ADME, cell-free
Method in brief: (§5)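 Human or rat plasma, obtained from citrated blood (0.3% citric acid) centrifuged at 3000 × g, diluted to 80% with 0.02 M phosphate buffer pH 7.4, incubated with compound at 37 °C. Samples centrifuged at 5000 × g; supernatant analysed by RP-C18 HPLC; remaining intact compound plotted against time to obtain kobs and half-life.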

[12] = molecular target: T1, Histone deacetylase (Rattus norvegicus); assay: Inhibition of HDAC in rat C6 cells assessed as increase in histone H3 acetylation at 5 uM after 24 hrs by flow cytometry (reference value: 4.5%); assay type: cell-based; set-up: scale not given: the % may be the effect or the level left; method in brief: as §2
C6 [13] = assay: Cytotoxicity against rat C6 cells assessed as reduction in cell viability at 0.5 to 5 uM after 24 hrs by MTT assay; assay type: functional; method in brief: as §3
[14] = Stability in rat plasma assessed half life at 1 mg/mL by HPLC method; assay type: ADME, cell-free; method in brief: as §5
[15] = molecular target: Sigma non-opioid intracellular receptor 1 (Cavia porcellus, UniProt Q60492); assay: Displacement of [3H]-(+)-pentazocine from sigma 1 receptor guinea pig brain membranes incubated for 150 mins by scintillation counting method; set-up: species or system Membrane
[16] = Stability in human plasma assessed half life at 1 mg/mL by HPLC method; assay type: ADME, cell-free; method in brief: as §5
C6 [17] = assay: Induction of late apoptosis in rat C6 cells after 25 to 72 hrs by Annexin-V/propidium iodide staining based flow cytometry; assay type: functional; settings: in the assay text read “24 to 72 hrs” for “25 to 72 hrs”; method in brief: as §4
Plasma [18] = assay: Stability in human plasma assessed pseudo-first-order rate constant at 1 mg/mL by HPLC method; assay type: ADME, cell-free; method in brief: as §5
C6 [19] = assay: Cytotoxicity against rat C6 cells assessed as reduction in cell viability at 0.1 to 5 uM after 24 hrs by MTT assay; assay type: functional, cell-based; method in brief: as §3
D(3) dopamine receptor = D(3) dopamine receptor (Rattus norvegicus, UniProt P19020); assay: Displacement of [3H]-7-OH-DPAT from dopamine D3 receptor in rat olfactory tubercle by scintillation counting method; assay type: tissue-based
D(2) dopamine receptor = D(2) dopamine receptor (Rattus norvegicus, UniProt P61169); assay: Displacement of [3H]-spiperone from dopamine D2 receptor in rat striatum by scintillation counting method
C6 [20] = assay: Cytotoxicity against rat C6 cells assessed as reduction in cell viability at 0.1 to 5 uM after 72 hrs by MTT assay; assay type: functional; method in brief: as §3
[21] = Effective permeability of the compound by PAMPA method; assay type: ADME; settings: read-out: Peff
Method in brief: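 PAMPA using a porcine polar brain lipid–impregnated filter. Donor: phosphate buffer pH 7.4/pH 6.5 with 500 µM compound and 20% iPrOH co-solvent; acceptor: same buffer. Incubated 18 h at room temperature; donor and acceptor concentrations measured by HPLC; Peff calculated from volumes, filter area (0.28 cm2) and time.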

C6 [22] = assay: Drug metabolism in rat C6 cells assessed as metabolite formation at 5 uM incubated for 24 hrs at 37 degC by LC/MS spectrometry; assay type: ADME, cell-based; settings: c6, 24 h
Method in brief: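 Glioma C6 cells incubated with 5 µM for 24 h at 37 °C. Cell lysates (2 mg) analysed by LC-MS, compared with untreated control lysates, to detect metabolite ions.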

[23] = Stability in pH 1.3 0.02 M […] buffer containing 0.1% (v/v) Cremophor ELP assessed as pseudo-first-order rate constant […] by HPLC method; assay type: physicochemical
Method in brief: (§6)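 Reaction started by adding 1 mL of a 10^-4 M acetonitrile stock to 10 mL of buffer at 37 ± 0.5 °C. Buffers: pH 7.4, 0.02 M phosphate; pH 1.3, 0.02 M chloridric; both with 0.1% (v/v) Cremophor ELP. Followed by RP-C18 HPLC; run in triplicate, with mean rate constants reported.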

[24] = Solubility in water at 50 mg incubated at 25 degC for 1 hr by HPLC method; assay type: physicochemical
[25] = Stability in pH 7.4 0.02 M phosphate buffer containing 0.1% (v/v) Cremophor ELP assessed as pseudo-first-order rate constant […] by HPLC method; assay type: physicochemical; method in brief: as §6
[26] = Stability in pH 1.3 0.02 M […] buffer containing 0.1% (v/v) Cremophor ELP assessed as half life […] by HPLC method; assay type: physicochemical; method in brief: as §6
[27] = Stability in pH 7.4 0.02 M phosphate buffer containing 0.1% (v/v) Cremophor ELP assessed as half life at […] by HPLC method; assay type: physicochemical; method in brief: as §6
C6 [28] = assay: Induction of necrosis in rat C6 cells after 24 to 72 hrs by Annexin-V/propidium iodide staining based flow cytometry
C6 [29] = assay: Induction of late apoptosis in rat C6 cells after 24 to 72 hrs by Annexin-V/propidium iodide staining based flow cytometry

Chain of D(3) dopamine receptor (P19020 whole entry): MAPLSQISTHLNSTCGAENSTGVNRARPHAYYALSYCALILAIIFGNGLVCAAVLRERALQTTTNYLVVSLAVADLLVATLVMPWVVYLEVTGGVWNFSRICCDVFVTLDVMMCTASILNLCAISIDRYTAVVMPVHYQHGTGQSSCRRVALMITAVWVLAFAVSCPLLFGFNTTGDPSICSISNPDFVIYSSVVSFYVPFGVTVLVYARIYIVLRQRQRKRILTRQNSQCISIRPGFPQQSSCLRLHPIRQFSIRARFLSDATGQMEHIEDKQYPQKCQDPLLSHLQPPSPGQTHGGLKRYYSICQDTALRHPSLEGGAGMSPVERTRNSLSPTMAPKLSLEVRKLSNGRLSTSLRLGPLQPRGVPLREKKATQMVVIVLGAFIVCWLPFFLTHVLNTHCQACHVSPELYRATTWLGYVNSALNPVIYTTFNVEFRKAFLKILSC
Chain of D(2) dopamine receptor (P61169 whole entry): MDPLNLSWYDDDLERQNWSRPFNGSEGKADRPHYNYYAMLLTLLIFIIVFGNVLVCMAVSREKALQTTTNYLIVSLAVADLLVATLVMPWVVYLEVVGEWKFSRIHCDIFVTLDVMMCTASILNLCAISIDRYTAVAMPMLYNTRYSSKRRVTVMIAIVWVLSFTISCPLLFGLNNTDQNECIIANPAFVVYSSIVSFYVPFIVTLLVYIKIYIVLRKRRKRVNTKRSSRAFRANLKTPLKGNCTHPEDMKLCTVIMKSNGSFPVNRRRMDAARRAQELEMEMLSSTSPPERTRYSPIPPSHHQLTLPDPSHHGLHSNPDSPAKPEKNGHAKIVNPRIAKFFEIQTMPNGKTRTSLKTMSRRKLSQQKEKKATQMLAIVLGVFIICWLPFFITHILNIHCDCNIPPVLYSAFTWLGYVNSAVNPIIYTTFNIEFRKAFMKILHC
Chain of Sigma non-opioid intracellular receptor 1 (Q60492 whole entry): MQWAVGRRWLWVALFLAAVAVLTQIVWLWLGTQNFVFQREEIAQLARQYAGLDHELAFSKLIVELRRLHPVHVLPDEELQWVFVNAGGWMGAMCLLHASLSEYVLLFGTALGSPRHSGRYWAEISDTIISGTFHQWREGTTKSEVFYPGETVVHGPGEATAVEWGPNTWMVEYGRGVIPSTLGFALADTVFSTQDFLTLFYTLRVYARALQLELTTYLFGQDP

| Activity [4] | Activity [6] | Ki [9] [nM] | K (Plasma [11]) [h⁻¹] | half-life at 1 mg/mL [14] [h] | half-life at 1 mg/mL [16] [h] | K (Plasma [18]) [h⁻¹] | Compound | Activity (C6 [1]) | Activity (C6 [2]) | Activity (C6 [3]) | Activity (C6 [5]) | Activity (C6 [7]) | Activity (C6 [8]) | Activity (C6 [19]) | Ki (D(3) dopamine receptor) [nM] | Activity (C6 [20]) [%] | further results |
| --- | --- | --- | --- | --- | --- | --- | --- | --- | --- | --- | --- | --- | --- | --- | --- | --- | --- |
| – | – | 18 | – | – | – | – | O=C(CCCN1CCC(O)(c2ccc(Cl)cc2)CC1)c1ccc(F)cc1 [HALOPERIDOL] | – | – | – | – | – | – | – | – | – | – |
| 16.1% | inactive | 52.7 | 2.22 | 0.312 | 84.3 | 0.008 | O=C(CCCc1ccccc1)O[C@H](CCCN1CCC(O)(c2ccc(Cl)cc2)CC1)c1ccc(F)cc1 | inactive | inactive | Active | inactive | 60% | Active | Dose-dependent effect | > 5000 | 40 | Activity (C6 [10]): 40%; Activity [12]: 7.2%; Activity (C6 [13]): 40%; Ki [15]: 87.5 nM; Activity (C6 [17]): 40%; Ki (D(2) dopamine receptor): > 5000 nM |
| 14% | inactive | – | 6.41 | 0.108 | 92 | 0.008 | O=C(CCCc1ccccc1)OC(CCCN1CCC(O)(c2ccc(Cl)cc2)CC1)c1ccc(F)cc1 (racemic) | inactive | inactive | Active | inactive | 60% | Active | Dose-dependent effect | – | 40 | Activity (C6 [10]): 35%; Papp [21]: 5.25 ×10⁻⁶ cm/s; Drug metabolism (C6 [22]): metabolite_detected; Activity (C6 [17]): 35%; K [23]: 0.005 h⁻¹; solubility at 1 h [24]: 1.2 µg/mL (≈ 2.29 µM); K [25]: 0.005 h⁻¹; IC50 (C6 [19]; C6, 24 h): 5000 nM; half-life at 10000 µM [26]: 140 h; half-life at 10000 µM [27]: 127 h |
| 14% | inactive | – | – | – | – | – | O=C(O)CCCc1ccccc1 [PHENYLBUTANOIC ACID] | inactive | inactive | inactive | inactive | – | inactive | – | – | – | – |
| inactive | inactive | 118 | 3.09 | 0.224 | 90.7 | 0.008 | O=C(CCCc1ccccc1)O[C@@H](CCCN1CCC(O)(c2ccc(Cl)cc2)CC1)c1ccc(F)cc1 | inactive | inactive | Active | inactive | 60% | Active | Dose-dependent effect | > 5000 | 40 | Activity (C6 [13]): 50%; Activity (C6 [28]): 25%; Ki [15]: 230 nM; Activity (C6 [29]): 25%; Ki (D(2) dopamine receptor): > 5000 nM |

Continued, compound first:

| Compound | Activity [4] | Activity [6] | Ki [9] [nM] | K (Plasma [11]) [h⁻¹] | half-life at 1 mg/mL [14] [h] | half-life at 1 mg/mL [16] [h] | K (Plasma [18]) [h⁻¹] | Activity (C6 [1]) | Activity (C6 [2]) | Activity (C6 [3]) | Activity (C6 [5]) | Activity (C6 [7]) | Activity (C6 [8]) | Activity (C6 [19]) | Ki (D(3) dopamine receptor) [nM] | Activity (C6 [20]) [%] | further results |
| --- | --- | --- | --- | --- | --- | --- | --- | --- | --- | --- | --- | --- | --- | --- | --- | --- | --- |
| OC(CCCN1CCC(O)(c2ccc(Cl)cc2)CC1)c1ccc(F)cc1 (racemic) [HYDROXYHALOPERIDOL] | inactive | inactive | 2 | – | – | – | – | inactive | inactive | inactive | inactive | inactive | inactive | – | – | – | – |
| Cc1ccccc1NC(=N)Nc1ccccc1C [DITOLYLGUANIDINE] | – | – | 22 | – | – | – | – | – | – | – | – | – | – | – | – | – | – |
| O[C@@H](CCCN1CCC(O)(c2ccc(Cl)cc2)CC1)c1ccc(F)cc1 | – | – | 9.8 | – | – | – | – | – | – | – | – | – | – | – | 353 | – | – |
| O[C@H](CCCN1CCC(O)(c2ccc(Cl)cc2)CC1)c1ccc(F)cc1 | – | – | 32 | – | – | – | – | – | – | – | – | – | – | – | 1280 | – | – |
